Measured values as given in ChEMBL document CHEMBL1123812, “Pyrroloisoquinoline antidepressants. 2. In-depth exploration of structure-activity relationships” (J Med Chem, 1987).
Blank lines part the entries; values can stand above or below the molecule they belong to. Activity calls are given as the source filed them.

Columns and labels:
[1] = test system: Mus musculus; assay: (§1) Ability to antagonise intraperitoneal dose; inactive (<10% antagonism) at 30 mgjkg is represented as I-30.; assay type: functional, organism-based
Procedure, shortened: (§2)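 Swiss Webster male albino mice, nonfasted, 18–24 g, 10 per dose and in saline control. Compound given ip 30 min before TBZ 32 mg/kg ip. Motor activity and ptosis scored. Response corrected by Abbott's formula when control response was 90% or less. Doses expressed as free base.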

[2] = test system: Mus musculus; assay: as §1; assay type: functional, organism-based; procedure, shortened: as §2; remark: listed apart in the source
[3] = target: Sodium-dependent dopamine transporter (Rattus norvegicus, UniProt P23977); assay: Inhibition of the uptake of tritiated dopamine (DA) in rat synaptosomes; assay type: subcellular, Brain
[4] = target: Norepinephrine transporter (Rattus norvegicus, UniProt Q9WTR4); assay: Inhibition of uptake of tritiated norepinephrine (NE) in rat synaptosomes; assay type: subcellular, Brain
[5] = target: D(2) dopamine receptor (Rattus norvegicus, UniProt P61169); assay: Binding affinity towards Dopamine receptor D2
[6] = species on record: Mus musculus; assay: Antagonism of tetrabenazine (TBZ)-induced depression in mice measured for ptosis; assay type: functional
Procedure, shortened: (§3)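 Nonfasted male Swiss Webster mice, 18–24 g, ten per dose level and in saline controls. Test compound given ip 30 min before tetrabenazine 32 mg/kg ip; dose expressed as free base. Motor activity and ptosis scored. Control response ≤90% corrected by Abbott's formula.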

[7] = species on record: Mus musculus; assay: Antagonism of tetrabenazine (TBZ)-induced depression measured in mice by motor activity; assay type: functional; procedure, shortened: as §3
[8] = target: Serotonin 1 (5-HT1) receptor (Rattus norvegicus, UniProt P28564+P30940+P19327+P28565); assay: Binding affinity towards serotonin S1 receptor; assay type: protein assay
Procedure, shortened: (§4)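 Rat brain crude synaptic membranes in 20 mM NaHEPES pH 7.5. Ligands: α1 cortex […] 0.4 nM, nonspecific with (-)-NE 100 μM, 30 min at 25 °C. […] D2 striatum [3H]spiperone 0.05 nM with (+)-butaclamol 1 μM, 45 min at 37 °C. S1 cortex [3H]5-HT 1 nM plus glutathione and MgCl2, with 5-HT 10 μM, 20 min at 37 °C. […] Samples filtered on GF/B and counted.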

[9] = target: T1, Adrenergic receptor alpha-2 (Rattus norvegicus, UniProt P22086+P19328+P22909); assay: Binding affinity towards alpha-2 adrenergic receptor; assay type: protein assay
T1 sequence (P22086 whole entry): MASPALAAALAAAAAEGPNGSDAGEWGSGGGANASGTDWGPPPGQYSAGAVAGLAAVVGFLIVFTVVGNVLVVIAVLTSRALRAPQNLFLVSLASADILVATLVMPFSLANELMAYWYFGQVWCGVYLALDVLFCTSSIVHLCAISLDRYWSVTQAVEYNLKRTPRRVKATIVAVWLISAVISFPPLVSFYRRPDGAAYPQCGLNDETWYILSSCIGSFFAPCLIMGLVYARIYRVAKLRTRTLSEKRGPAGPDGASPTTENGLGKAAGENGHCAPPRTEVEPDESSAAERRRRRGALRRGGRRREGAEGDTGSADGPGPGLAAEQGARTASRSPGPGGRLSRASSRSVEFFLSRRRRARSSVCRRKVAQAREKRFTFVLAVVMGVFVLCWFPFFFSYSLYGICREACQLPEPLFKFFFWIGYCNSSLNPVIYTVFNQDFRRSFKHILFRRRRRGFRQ
T1 sequence (P19328 whole entry): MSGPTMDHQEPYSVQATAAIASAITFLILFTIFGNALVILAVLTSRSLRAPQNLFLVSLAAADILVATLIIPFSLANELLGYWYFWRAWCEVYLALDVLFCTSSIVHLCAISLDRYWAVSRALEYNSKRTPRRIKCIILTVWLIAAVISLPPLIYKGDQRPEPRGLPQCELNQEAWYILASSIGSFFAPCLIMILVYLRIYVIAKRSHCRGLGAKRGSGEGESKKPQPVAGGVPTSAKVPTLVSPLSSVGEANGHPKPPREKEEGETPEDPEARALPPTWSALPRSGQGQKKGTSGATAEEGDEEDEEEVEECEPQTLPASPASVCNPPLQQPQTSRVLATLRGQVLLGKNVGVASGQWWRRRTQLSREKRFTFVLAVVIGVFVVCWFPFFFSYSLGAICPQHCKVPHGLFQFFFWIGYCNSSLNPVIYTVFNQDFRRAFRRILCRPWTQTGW
T1 sequence (P22909 whole entry): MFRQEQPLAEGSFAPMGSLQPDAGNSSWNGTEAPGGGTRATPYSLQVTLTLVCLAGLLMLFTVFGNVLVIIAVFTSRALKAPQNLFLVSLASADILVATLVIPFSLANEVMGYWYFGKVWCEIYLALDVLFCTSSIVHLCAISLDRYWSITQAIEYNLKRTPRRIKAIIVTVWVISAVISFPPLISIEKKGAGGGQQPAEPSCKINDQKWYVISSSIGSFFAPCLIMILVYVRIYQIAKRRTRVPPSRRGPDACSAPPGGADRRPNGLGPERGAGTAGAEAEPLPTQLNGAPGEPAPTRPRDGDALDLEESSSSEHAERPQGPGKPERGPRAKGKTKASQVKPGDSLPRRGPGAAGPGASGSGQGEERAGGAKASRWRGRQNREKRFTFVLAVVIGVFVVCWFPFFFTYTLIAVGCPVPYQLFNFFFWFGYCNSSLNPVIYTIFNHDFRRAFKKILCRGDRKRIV

[10] = target: T2, Adrenergic receptor alpha-1 (Rattus norvegicus, UniProt P15823+P23944+P43140); assay: Binding affinity towards alpha-1 adrenergic receptor; assay type: protein assay
T2 sequence (P15823 whole entry): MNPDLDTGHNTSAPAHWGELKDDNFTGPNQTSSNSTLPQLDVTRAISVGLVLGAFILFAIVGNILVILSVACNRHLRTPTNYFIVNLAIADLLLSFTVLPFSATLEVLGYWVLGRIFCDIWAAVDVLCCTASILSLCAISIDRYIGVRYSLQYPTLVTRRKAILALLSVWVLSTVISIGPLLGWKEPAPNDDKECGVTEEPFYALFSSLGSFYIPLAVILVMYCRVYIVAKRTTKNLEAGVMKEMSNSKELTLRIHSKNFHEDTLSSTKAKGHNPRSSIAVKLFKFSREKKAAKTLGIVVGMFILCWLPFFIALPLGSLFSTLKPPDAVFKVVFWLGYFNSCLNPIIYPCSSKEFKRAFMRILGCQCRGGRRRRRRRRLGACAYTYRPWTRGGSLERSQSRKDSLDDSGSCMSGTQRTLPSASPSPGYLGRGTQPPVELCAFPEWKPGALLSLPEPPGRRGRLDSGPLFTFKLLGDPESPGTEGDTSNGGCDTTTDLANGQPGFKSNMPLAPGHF
T2 sequence (P23944 whole entry): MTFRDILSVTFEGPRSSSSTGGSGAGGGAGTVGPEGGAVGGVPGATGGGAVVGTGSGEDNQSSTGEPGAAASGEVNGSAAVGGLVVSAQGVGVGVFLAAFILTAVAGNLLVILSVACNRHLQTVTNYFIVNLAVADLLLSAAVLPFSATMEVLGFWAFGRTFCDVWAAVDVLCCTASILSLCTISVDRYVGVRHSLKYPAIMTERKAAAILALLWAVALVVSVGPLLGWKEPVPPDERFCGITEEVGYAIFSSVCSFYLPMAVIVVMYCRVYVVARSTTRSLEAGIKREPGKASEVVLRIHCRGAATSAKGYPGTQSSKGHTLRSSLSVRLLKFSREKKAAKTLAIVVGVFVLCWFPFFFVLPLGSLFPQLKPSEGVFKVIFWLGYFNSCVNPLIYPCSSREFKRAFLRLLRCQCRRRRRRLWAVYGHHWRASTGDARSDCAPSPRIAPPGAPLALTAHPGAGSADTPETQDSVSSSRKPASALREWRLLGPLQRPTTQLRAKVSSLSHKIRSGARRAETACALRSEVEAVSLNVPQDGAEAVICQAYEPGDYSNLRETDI
T2 sequence (P43140 whole entry): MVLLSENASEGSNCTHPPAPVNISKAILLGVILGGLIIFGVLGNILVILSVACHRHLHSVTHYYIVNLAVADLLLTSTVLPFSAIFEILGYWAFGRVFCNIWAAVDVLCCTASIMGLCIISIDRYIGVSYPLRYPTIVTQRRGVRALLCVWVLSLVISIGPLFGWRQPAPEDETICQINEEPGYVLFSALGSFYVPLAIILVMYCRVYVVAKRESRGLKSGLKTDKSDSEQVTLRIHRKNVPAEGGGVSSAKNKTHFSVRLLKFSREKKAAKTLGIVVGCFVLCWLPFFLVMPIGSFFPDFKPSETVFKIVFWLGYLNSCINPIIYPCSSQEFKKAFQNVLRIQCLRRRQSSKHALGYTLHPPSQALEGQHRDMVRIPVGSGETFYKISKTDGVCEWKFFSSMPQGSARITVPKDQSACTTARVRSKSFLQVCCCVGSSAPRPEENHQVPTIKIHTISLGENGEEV

[11] = species on record: Mus musculus; assay: Gross behavioral effects ascertained in mice; W indicates weak stimulant or depressant activity of little significance.; assay type: functional, organism-based
Procedure, shortened: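 Male Swiss Webster mice, 18–24 g, three per dose, given ip doses of 1, 3, 10, 30, 100 and 300 mg/kg. Observed for gross behavior and held for 4 days. Scored as weak (W), stimulant (S), depressant (D) or convulsant (C).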

[12] = test system: Rattus norvegicus; assay: Ability to inhibit the uptake of tritiated norepinephrine (NE) 0.1 mg/kg concentration; assay type: functional
[13] = test system: Rattus norvegicus; assay: Ability to inhibit the uptake of tritiated serotonin(5-HT) 0.1 mg/kg concentration; assay type: functional
[14] = target: D(1A) dopamine receptor (Rattus norvegicus) (UniProt P18901); assay: Binding affinity towards Dopamine receptor D1 at 1.0 uM concentration; procedure, shortened: as §4
[15] = target: D(2) dopamine receptor (Rattus norvegicus) (UniProt P61169); assay: Binding affinity towards dopamine receptor D2 at 1.0 uM concentration; procedure, shortened: as §4
[16] = species on record: Rattus norvegicus; assay: Inhibition of GABA uptake at 1 uM concentration.; assay type: functional

D(2) dopamine receptor, sequence (P61169 whole entry): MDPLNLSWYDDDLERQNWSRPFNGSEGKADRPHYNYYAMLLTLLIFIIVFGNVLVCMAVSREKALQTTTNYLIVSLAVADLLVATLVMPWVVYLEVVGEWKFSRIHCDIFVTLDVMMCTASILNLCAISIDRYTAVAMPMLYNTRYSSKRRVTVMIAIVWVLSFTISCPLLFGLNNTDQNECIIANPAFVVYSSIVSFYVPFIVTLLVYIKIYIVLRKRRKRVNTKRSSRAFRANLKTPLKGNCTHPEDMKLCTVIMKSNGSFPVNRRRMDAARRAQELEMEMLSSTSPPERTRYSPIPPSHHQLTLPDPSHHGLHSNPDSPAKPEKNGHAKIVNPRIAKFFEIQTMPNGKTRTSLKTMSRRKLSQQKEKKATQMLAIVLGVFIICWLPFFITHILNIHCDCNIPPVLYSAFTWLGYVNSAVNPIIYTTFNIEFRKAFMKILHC
Sodium-dependent dopamine transporter, sequence (P23977 whole entry): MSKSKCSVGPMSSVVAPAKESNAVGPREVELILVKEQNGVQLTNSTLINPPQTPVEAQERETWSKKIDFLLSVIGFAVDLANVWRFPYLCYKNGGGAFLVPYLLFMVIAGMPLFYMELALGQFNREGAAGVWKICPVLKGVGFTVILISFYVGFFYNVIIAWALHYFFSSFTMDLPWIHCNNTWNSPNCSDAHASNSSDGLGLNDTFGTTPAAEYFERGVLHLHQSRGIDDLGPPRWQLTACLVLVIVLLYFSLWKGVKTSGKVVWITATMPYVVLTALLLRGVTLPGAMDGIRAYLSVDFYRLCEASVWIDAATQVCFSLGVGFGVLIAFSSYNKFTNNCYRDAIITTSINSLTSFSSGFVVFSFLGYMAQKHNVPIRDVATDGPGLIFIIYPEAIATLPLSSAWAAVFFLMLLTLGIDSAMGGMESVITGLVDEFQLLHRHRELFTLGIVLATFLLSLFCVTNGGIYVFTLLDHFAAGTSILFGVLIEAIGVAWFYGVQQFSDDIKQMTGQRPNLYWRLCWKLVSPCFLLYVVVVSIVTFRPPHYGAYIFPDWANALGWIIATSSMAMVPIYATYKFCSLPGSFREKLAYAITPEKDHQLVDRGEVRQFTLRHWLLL
D(2) dopamine receptor (Rattus norvegicus), sequence (P61169 whole entry): as the sequence (P61169 whole entry) above
D(1A) dopamine receptor (Rattus norvegicus), sequence (P18901 whole entry): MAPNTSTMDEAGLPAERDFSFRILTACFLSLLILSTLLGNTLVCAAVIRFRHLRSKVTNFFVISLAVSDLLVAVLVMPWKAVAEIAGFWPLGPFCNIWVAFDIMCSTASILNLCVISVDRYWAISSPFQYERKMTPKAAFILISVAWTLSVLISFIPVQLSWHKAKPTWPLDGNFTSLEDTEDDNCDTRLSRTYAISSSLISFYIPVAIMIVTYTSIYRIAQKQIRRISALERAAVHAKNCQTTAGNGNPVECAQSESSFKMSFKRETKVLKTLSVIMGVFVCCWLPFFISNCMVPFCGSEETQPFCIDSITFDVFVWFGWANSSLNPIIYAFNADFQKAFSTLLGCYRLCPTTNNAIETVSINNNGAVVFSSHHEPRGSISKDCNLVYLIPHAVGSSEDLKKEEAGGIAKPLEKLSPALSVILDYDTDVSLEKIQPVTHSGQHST
Norepinephrine transporter, sequence (Q9WTR4 whole entry): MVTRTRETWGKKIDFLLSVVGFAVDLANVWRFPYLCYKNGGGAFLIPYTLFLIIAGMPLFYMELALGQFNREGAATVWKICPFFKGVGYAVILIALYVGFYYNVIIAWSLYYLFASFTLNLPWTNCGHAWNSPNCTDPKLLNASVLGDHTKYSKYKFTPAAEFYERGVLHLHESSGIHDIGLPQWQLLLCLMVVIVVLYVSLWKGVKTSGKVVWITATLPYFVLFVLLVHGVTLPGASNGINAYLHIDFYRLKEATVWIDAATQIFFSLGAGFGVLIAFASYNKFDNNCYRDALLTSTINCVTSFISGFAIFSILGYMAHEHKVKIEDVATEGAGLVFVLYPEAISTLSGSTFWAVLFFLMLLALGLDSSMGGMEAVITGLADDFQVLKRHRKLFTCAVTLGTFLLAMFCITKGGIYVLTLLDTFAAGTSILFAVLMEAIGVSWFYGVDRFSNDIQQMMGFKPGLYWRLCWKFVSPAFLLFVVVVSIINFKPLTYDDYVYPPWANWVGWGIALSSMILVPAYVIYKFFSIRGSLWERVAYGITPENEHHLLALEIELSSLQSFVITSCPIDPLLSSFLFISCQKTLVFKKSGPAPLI

Compound: c1ccc([C@@H]2CN3CC[C@H]3c3ccccc32)cc1
ED50 [1]: inactive | ED50 [2]: inactive | Ki [3]: 1620 nM | Ki [4]: 866 nM

Compound: CN(C)CCCN1c2ccccc2CCc2ccc(Cl)cc21 [CLOMIPRAMINE]
Ki [5]: 56 nM | Ki [8]: 5000 nM | Ki [9]: 51 nM

Compound: Br.Cn1ccc2c1[C@H](c1ccccc1)CN1CCC[C@@H]21
ED50 ([6]; Mus musculus, read-out: ED50): > 30 mg/kg | ED50 ([7]; Mus musculus, read-out: ED50): > 30 mg/kg | behavior [11]: Weak | inhibition in vivo at 0.1 mg/kg [12]: 8% | inhibition in vivo at 0.1 mg/kg [13]: 6%

Second part, led by results:

Ki [5]: 875 nM | Ki [8]: > 10000 nM | Ki [9]: 750 nM | Ki [10]: 172 nM
Compound: c1ccc([C@@H]2CN3CCC[C@@H]3c3ccccc32)cc1 (stereo in doubt; 7b)
ED50 [6]: 0.07 mg/kg | ED50 [7]: 0.34 mg/kg

inhibition [14]: 24% | inhibition [15]: 4%
Compound: CSc1ccc([C@@H]2CN3CCC[C@@H]3c3ccccc32)cc1 (stereo in doubt; 48b)
inhibition [16]: 10%
